Experimental data as given in ChEMBL document CHEMBL1926598, “Synthesis, anti-inflammatory activity and ulcerogenic liability of novel nitric oxide donating/chalcone hybrids” (Bioorg Med Chem, 2012).

How the values were obtained:
[1] = Induction of nitric oxide release at 0.1 mM after 4 hrs in phosphate buffer at pH 7.4 by Griess assay; format: physicochemical; details: pH 7.4, 4 h, 100 µM
In short: (§1)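 Compound at a final 10^-4 M with 0.5 mM N-acetylcysteine in phosphate buffer pH 7.4 at 37 °C. Reaction mixture treated with Griess reagent (sulfanilamide, N-naphthylethylenediamine, phosphoric acid), 10 min at room temperature, absorbance read at 546 nm. Sodium nitrite standards (10–80 nmol/mL) used for calibration. NO reported as mol/mol, n = 4 reaction mixtures.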

[2] = Induction of nitric oxide release at 0.1 mM in 0.1 N HCl buffer at pH 1.0 by Griess assay; format: physicochemical; details: pH 1, 100 µM
In short: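 Griess procedure as at neutral pH, but in 0.1 N HCl pH 1 in place of phosphate buffer. Compound at a final 10^-4 M with N-acetylcysteine, 37 °C. Absorbance read at 546 nm against sodium nitrite standards (10–80 nmol/mL). Release expressed relative to a theoretical 1 mol NO/mol compound.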

[3] = Induction of nitric oxide release at 0.1 mM after 6 hrs in phosphate buffer at pH 7.4 by Griess assay; format: physicochemical; details: pH 7.4, 6 h, 100 µM; in short: as §1
[4] = Induction of nitric oxide release at 0.1 mM after 5 hrs in phosphate buffer at pH 7.4 by Griess assay; format: physicochemical; details: pH 7.4, 5 h, 100 µM; in short: as §1
Rattus norvegicus [5] = experiment: Gastric toxicity in albino rat assessed as structural damage in mucosal membrane at 100 mg/kg, po after 5 hrs by hematoxylin and eosin staining; format: organism-based; parameters: dose 100 mg/kg, route oral; details: in vivo
In short: (§2)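 Stomach sections from control and treated rats were dewaxed and hydrated through graded alcohols. They were stained with haematoxylin 5–7 min, differentiated 5–10 s in 1% HCl in 70% alcohol, then stained with 1% eosin for 10 min. Mucosa of the fundic stomach was examined by light microscopy.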

Rattus norvegicus [6] = experiment: Antiinflammatory activity in albino rat assessed as inhibition of carrageenan-induced paw edema at 100 mg/kg, po administered 30 mins prior to challenge measured after 1 hr relative to untreated control; format: functional
In short: (§3)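 Adult male albino rats (120–140 g), groups of four, fasted 24 h with water allowed. Test compound suspended in 0.5% w/v CMC in water, given orally at 100 mg/kg; controls received CMC alone. After 30 min, 0.1 mL of 1% carrageenan in saline injected subplantar into right hind paw, saline into left. Paw thickness measured by caliper; % inhibition = [(VR−VL)control − (VR−VL)treated]/(VR−VL)control ×100; one-way ANOVA versus control.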

[7] = Induction of nitric oxide release at 0.1 mM after 2 hrs in phosphate buffer at pH 7.4 by Griess assay; format: physicochemical; details: pH 7.4, 2 h, 100 µM; in short: as §1
Rattus norvegicus [8] = experiment: Antiinflammatory activity in albino rat assessed as inhibition of carrageenan-induced paw edema at 100 mg/kg, po administered 30 mins prior to challenge measured after 3 hrs relative to untreated control; format: functional; in short: as §3
Rattus norvegicus [9] = experiment: Gastric toxicity in albino rat assessed as ulcer index at 100 mg/kg, po after 5 hrs; format: organism-based; parameters: dose 100 mg/kg, route oral; details: in vivo
In short: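 Rats dosed orally at 100 mg/kg in 0.5% CMC (n = 4). Stomach lesions counted and graded by area: level I <1 mm², II 1–3 mm², III >3 mm². Ulcer index = 1×(level I count) + 2×(level II) + 3×(level III). Mean ± SEM; one-way ANOVA versus control.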

[10] = Induction of nitric oxide release at 0.1 mM after 1 hr in phosphate buffer at pH 7.4 by Griess assay; format: physicochemical; details: pH 7.4, 1 h, 100 µM; in short: as §1
[11] = Induction of nitric oxide release at 0.1 mM after 3 hrs in phosphate buffer at pH 7.4 by Griess assay; format: physicochemical; details: pH 7.4, 3 h, 100 µM; in short: as §1
Rattus norvegicus [12] = experiment: Antiinflammatory activity in albino rat assessed as inhibition of carrageenan-induced paw edema at 100 mg/kg, po administered 30 mins prior to challenge measured after 4 hrs relative to untreated control; format: functional; in short: as §3
Rattus norvegicus [13] = experiment: Antiinflammatory activity in albino rat assessed as inhibition of carrageenan-induced paw edema at 100 mg/kg, po administered 30 mins prior to challenge measured after 4 hrs relative to indomethacin; format: functional; parameters: scale not given: the % may be the effect or the level left
In short: (§4)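 Carrageenan paw edema in male albino rats (120–140 g, n = 4, fasted 24 h), compound 100 mg/kg po in 0.5% CMC 30 min before subplantar 1% carrageenan (0.1 mL). Percent edema inhibition at the stated hour from right minus left paw thickness versus the CMC control, then expressed as a percentage of the indomethacin (100 mg/kg) response at the same time.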

Rattus norvegicus [14] = experiment: Antiinflammatory activity in albino rat assessed as inhibition of carrageenan-induced paw edema at 100 mg/kg, po administered 30 mins prior to challenge measured after 5 hrs relative to untreated control; format: functional; in short: as §3
Rattus norvegicus [15] = experiment: Antiinflammatory activity in albino rat assessed as inhibition of carrageenan-induced paw edema at 100 mg/kg, po administered 30 mins prior to challenge measured after 2 hrs relative to untreated control; format: functional; in short: as §3
Rattus norvegicus [16] = experiment: Gastric toxicity in albino rat assessed as capillary inflammatory cells appearance at 100 mg/kg, po after 5 hrs by hematoxylin and eosin staining; format: organism-based; parameters: dose 100 mg/kg, route oral; details: in vivo; in short: as §2
Rattus norvegicus [17] = experiment: Gastric toxicity in albino rat assessed as abnormal morphology of fundic gland at 100 mg/kg, po after 5 hrs by hematoxylin and eosin staining; format: organism-based; parameters: dose 100 mg/kg, route oral; details: in vivo; in short: as §2
Rattus norvegicus [18] = experiment: Gastric toxicity in albino rat assessed as edema at 100 mg/kg, po after 5 hrs by hematoxylin and eosin staining; format: organism-based; parameters: dose 100 mg/kg, route oral; details: in vivo; in short: as §2
Rattus norvegicus [19] = experiment: Antiinflammatory activity in albino rat assessed as inhibition of carrageenan-induced paw edema at 100 mg/kg, po administered 30 mins prior to challenge measured after 3 hrs relative to indomethacin; format: functional; parameters: scale not given: the % may be the effect or the level left; in short: as §4
Rattus norvegicus [20] = experiment: Gastric toxicity in albino rat assessed as vasodilation of blood capillaries at 100 mg/kg, po after 5 hrs by hematoxylin and eosin staining; format: organism-based; parameters: dose 100 mg/kg, route oral; details: in vivo; in short: as §2
Rattus norvegicus [21] = experiment: Gastric toxicity in albino rat assessed as degeneration of fundic gland at 100 mg/kg, po after 5 hrs by hematoxylin and eosin staining; format: organism-based; parameters: dose 100 mg/kg, route oral; details: in vivo; in short: as §2
Rattus norvegicus [22] = experiment: Gastric toxicity in albino rat assessed as apoptotic glandular epithelial cells appearance at 100 mg/kg, po after 5 hrs by hematoxylin and eosin staining; format: organism-based, Epithelial cell; parameters: dose 100 mg/kg, route oral; details: in vivo; in short: as §2
Rattus norvegicus [23] = experiment: Gastric toxicity in albino rat assessed as loss of mucosal membrane at the area of ulceration at 100 mg/kg, po after 5 hrs by hematoxylin and eosin staining; format: organism-based; parameters: dose 100 mg/kg, route oral; details: in vivo; in short: as §2

Activity [1] [mol/mol] | Activity [2] | Activity [3] [mol/mol] | Activity [4] [mol/mol] | Activity [7] [mol/mol] | Activity [10] [mol/mol] | Activity [11] [mol/mol] | Structure (SMILES) | inhibition in vivo at 100 mg/kg (Rattus norvegicus [6]) [%] | inhibition in vivo at 100 mg/kg (Rattus norvegicus [8]) [%] | UI (Rattus norvegicus [9]) | inhibition in vivo at 100 mg/kg (Rattus norvegicus [12]) [%] | inhibition in vivo at 100 mg/kg (Rattus norvegicus [14]) [%] | inhibition in vivo at 100 mg/kg (Rattus norvegicus [15]) [%] | Activity (Rattus norvegicus [19]) [%] | also measured
0.73 | Not Active | 0.73 | 0.75 | 0.37 | 0.32 | 0.54 | O=C(CO[N+](=O)[O-])Nc1ccc(C(=O)/C=C/c2ccc(Cl)cc2)cc1 | 42 | 69 | 2.5 | 67 | 60 | 57 | 89 | Activity (Rattus norvegicus [17]): Non-toxic; Activity (Rattus norvegicus [18]): Non-toxic; Activity (Rattus norvegicus [20]): Non-toxic
0.64 | Not Active | 0.67 | 0.73 | 0.45 | 0.39 | 0.6 | O=C(CO[N+](=O)[O-])Nc1ccc(C(=O)/C=C/c2ccc3c(c2)OCO3)cc1 | 38 | 61 | 3 | 55 | 54 | 45 | 79 | 
0.66 | Not Active | 0.59 | 0.68 | 0.31 | 0.27 | 0.48 | COc1ccc(/C=C/C(=O)c2ccc(NC(=O)CO[N+](=O)[O-])cc2)cc1 | 33 | 53 | 5.8 | 51 | 46 | 49 | 69 | 
0.59 | Not Active | 0.59 | 0.63 | 0.28 | 0.15 | 0.37 | O=C(CO[N+](=O)[O-])Nc1ccc(C(=O)/C=C/c2ccco2)cc1 | 34 | 48 | 7 | 40 | 39 | 36 | 61 | 
0.499 | Not Active | 0.54 | 0.65 | 0.23 | 0.16 | 0.4 | O=C(COCc1c(-c2ccccc2)no[n+]1[O-])Nc1ccc(C(=O)/C=C/c2ccco2)cc1 | 30 | 59 | 2.5 | 58 | 49 | 45 | 76 | 

More lines, now with the values behind:

Structure (SMILES) | Activity [1] [mol/mol] | Activity [2] | Activity [3] [mol/mol] | Activity [4] [mol/mol] | Activity [7] [mol/mol] | Activity [10] [mol/mol] | Activity [11] [mol/mol] | inhibition in vivo at 100 mg/kg (Rattus norvegicus [6]) [%] | inhibition in vivo at 100 mg/kg (Rattus norvegicus [8]) [%] | UI (Rattus norvegicus [9]) | inhibition in vivo at 100 mg/kg (Rattus norvegicus [12]) [%] | inhibition in vivo at 100 mg/kg (Rattus norvegicus [14]) [%] | inhibition in vivo at 100 mg/kg (Rattus norvegicus [15]) [%] | Activity (Rattus norvegicus [19]) [%] | also measured
O=C(COCc1c(-c2ccccc2)no[n+]1[O-])Nc1ccc(C(=O)/C=C/c2ccc(Cl)cc2)cc1 | 1.295 | Not Active | 0.87 | 1.5 | 0.98 | 0.55 | 1.22 | 38 | 66 | 1 | 75 | 62 | 48 |  | Activity (Rattus norvegicus [5]): Non-toxic; Activity (Rattus norvegicus [13]): 91%; Activity (Rattus norvegicus [16]): Non-toxic
COc1ccc2c(c1)c(CC(=O)O)c(C)n2C(=O)c1ccc(Cl)cc1 [INDOMETHACIN] |  |  |  |  |  |  |  | 56 | 78 | 45.5 | 83 | 87 | 70 |  | Activity (Rattus norvegicus [21]): Toxic; Activity (Rattus norvegicus [22]): Toxic; Activity (Rattus norvegicus [23]): Toxic; Activity (Rattus norvegicus [16]): Toxic
O=C(COCc1c(-c2ccccc2)no[n+]1[O-])Nc1ccc(C(=O)/C=C/c2ccc3c(c2)OCO3)cc1 | 0.89 | Not Active | 0.75 | 1.26 | 0.71 | 0.5 | 0.86 | 34 | 62 | 1.3 | 72 | 70 | 55 |  | Activity (Rattus norvegicus [13]): 87%
CC(O[N+](=O)[O-])C(=O)Nc1ccc(C(=O)/C=C/c2ccc(Cl)cc2)cc1 (configuration not stated) | 0.35 | Not Active | 0.16 | 0.28 | 0.16 | 0.13 | 0.46 | 45 | 62 | 3.5 | 61 | 56 | 55 | 80 | Activity (Rattus norvegicus [5]): Toxic; Activity (Rattus norvegicus [23]): Toxic
COc1ccc(/C=C/C(=O)c2ccc(NC(=O)COCc3c(-c4ccccc4)no[n+]3[O-])cc2)cc1 | 0.482 | Not Active | 0.3 | 0.52 | 0.27 | 0.11 | 0.47 | 30 | 56 | 2 | 55 | 49 | 42 | 73 | 
C/C(=N/O)c1ccc(OCC(=O)Nc2ccc(C(=O)/C=C/c3ccc(Cl)cc3)cc2)cc1 | 0.41 | Not Active | 0.36 | 0.37 | 0.19 | 0.13 | 0.22 | 39 | 66 | 2.2 | 55 | 49 | 54 | 85 | 
